This note sets out measurements from ChEMBL document CHEMBL4387702, “Design and synthesis novel di-carbonyl analogs of curcumin (DACs) act as potent anti-inflammatory agents against LPS-induced acute lung injury (ALI)” (Eur J Med Chem, 2019).

The test system of one series is Mus musculus. The series is described as follows: Antiinflammatory activity in C57BL/6 mouse model of LPS-induced acute lung injury assessed as reduction in lung wet/dry ratio at 10 mg/kg, ip administered daily for one week prior to LPS challenge and measured after 6 hrs. The class given is functional, organism-based. In short, it runs like this:
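C57BL/6 mice (eight per group) received 10 mg/kg i.p. daily for one week; vehicle was 0.9% saline. They were then challenged with intratracheal LPS at 5 mg/kg and sacrificed 6 h later. Endpoints were lung wet/dry weight ratio and total and neutrophil cell counts in BALF, reported as mean ± SEM, n = 6.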

A short description of series [1]: MRT (0 to infinity) in Sprague-Dawley rat at 50 mg/kg, po by UHPLC-MS/MS analysis. The class given is ADME, organism-based. To be noted: in vivo. Summed up:
(§1)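 Male Sprague-Dawley rats (250 ± 20 g) fasted overnight with free access to water, n = 5 per route. Intravenous dose was 5 mg/kg; the intragastric dose is printed as 20 mg/kg in the methods and 50 mg/kg in the table. Tail blood was taken at 0.083, 0.25, 0.5, 1, 2, 4, 6, 9, 12 and 24 h. Samples were centrifuged (12000 rpm, 10 min), deproteinized with 2 volumes of acetonitrile, re-centrifuged and quantified by UHPLC-MS/MS.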

Series [2] is described as follows: MRT (0 to t) in Sprague-Dawley rat at 5 mg/kg, iv by UHPLC-MS/MS analysis. The conditions noted are these: in vivo. The class given is ADME, organism-based. In short, it runs like this:
as §1

Series [3] in a line: Half life in Sprague-Dawley rat at 5 mg/kg, iv by UHPLC-MS/MS analysis. The class given is ADME, organism-based. The conditions noted are these: in vivo. In short, it runs like this:
as §1

Series [4] in a line: AUC (0 to t) in Sprague-Dawley rat at 5 mg/kg, iv by UHPLC-MS/MS analysis. The series is classed as ADME, organism-based. The conditions noted are these: in vivo. Summed up: as §1
Series [5] in a line: Cmax in Sprague-Dawley rat at 5 mg/kg, iv by UHPLC-MS/MS analysis. More on the design: dose 5 mg/kg, route intravenous. The class given is ADME, organism-based. To be noted: in vivo. In short, it runs like this:
as §1

Series [6] can be described thus: Oral bioavailability in Sprague-Dawley rat at 50 mg/kg measured up to 24 hrs by LC-MS/MS analysis. The conditions noted are these: in vivo. The series is classed as ADME, organism-based. In short, it runs like this:
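The rat oral and intravenous plasma profiles (n = 5, tail sampling to 24 h, UHPLC-MS/MS) were used. Oral bioavailability was calculated as F = (AUC p.o × Dose i.v)/(AUC i.v × Dose p.o).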

Series [7] is described as follows: AUC (0 to infinity) in Sprague-Dawley rat at 5 mg/kg, iv by UHPLC-MS/MS analysis. Also noted: dose 5 mg/kg, route intravenous, time infinity. The conditions noted are these: in vivo. The class given is ADME, organism-based. Summed up: as §1

Structures are written as SMILES. Active and inactive are the calls of the source. The calls are words filed in the database; no cut-off is given here.

As for `COc1cc(/C=C/C(=O)N2CCC/C(=C\c3cc(OC)c(OC)c(OC)c3)C2=O)ccc1O`, in the series on Mus musculus, the result was Active.
A word on the MRT inf: it is the average time that molecules of a dose stay in the body. As a reminder, the MRT last is the average time that molecules of a dose stay in the body. As usually defined, the AUC(0-t) is the area under the concentration-time curve up to a stated or last time point. A high value points to more exposure. The Cmax is the maximum level reached in the sampled fluid or tissue. One may read the bioavailability as dose-corrected exposure relative to a reference, in per cent. One may read the AUC as concentration integrated over time. A high value points to high exposure. The compound `COc1cc(/C=C/C(=O)N2CCC/C(=C\c3cc(OC)c(OC)c(OC)c3)C2=O)ccc1OC(C)=O` returned a mean residence time (MRT inf) in series [1] of 12.3 h. The same compound displayed a mean residence time (MRT last) in series [2] of 11.3 h. Moreover, the t1/2 in series [3] was determined as 0.2 h. In series [4], this compound gave an AUC(0-t) of 34.4 ng·h/mL. Moreover, in series [5], the Cmax amounted to 16.4 ng/mL. In series [6], this compound returned a bioavailability of 26.6%. Moreover, the exposure (AUC) in series [7] was determined as 122.4 ng·h/mL.
